Values after ≈ are worked out from the molar mass of the structure shown.
test system: Staphylococcus aureus; assay: Antibacterial activity against methicillin resistant Staphylococcus aureus FPR3757 assessed as inhibition of bacterial growth incubated for 24 hrs by CLSI based method; format: functional; conditions: read-out: MIC100
Summary of the method: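 It was mixed 1:1 with twofold serial compound dilutions and incubated stationary at 37 °C for 24 h. MIC was the lowest concentration giving complete inhibition of observable growth, with an oxacillin control.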

Structure (SMILES)	MIC [µg/mL]
OCc1cccc(Nc2cc(C(F)(F)F)nc3cc(C(F)(F)F)ccc23)c1	> 16
Fc1cccc(Nc2cc(C(F)(F)F)nc3cc(C(F)(F)F)ccc23)c1	4 (≈ 10.7 µM)
FC(F)(F)c1cccc(Nc2cc(C(F)(F)F)nc3cc(C(F)(F)F)ccc23)c1	0.25 (≈ 0.589 µM)
O=c1cc(C(F)(F)F)[nH]c2cc(C(F)(F)F)cc(N3CCOCC3)c12	> 32
FC(F)(F)c1ccc2c(Nc3ccc4c(c3)OCO4)cc(C(F)(F)F)nc2c1	> 4
FC(F)(F)c1ccc(Nc2nc(C(F)(F)F)nc3nc(C(F)(F)F)ccc23)nc1	> 32
Fc1cc(F)c2nc(C(F)(F)F)cc(Nc3ccc(C(F)(F)F)cn3)c2c1F	> 32
Cn1cc(Nc2cc(C(F)(F)F)nc3cc(C(F)(F)F)ccc23)ccc1=O	> 32
FC(F)(F)Oc1cccc(Nc2nc(C(F)(F)F)nc3cc(C(F)(F)F)ccc23)c1	1 (≈ 2.27 µM)
FC(F)(F)Oc1ccc2c(Nc3ccc(C(F)(F)F)cn3)cc(C(F)(F)F)nc2c1	1 (≈ 2.27 µM)
FC(F)(F)c1ccc2c(Nc3cccc(Cl)c3)cc(C(F)(F)F)nc2c1	0.25 (≈ 0.64 µM)
FC(F)(F)Oc1cccc2c(Nc3ccc(C(F)(F)F)cn3)cc(C(F)(F)F)nc12	1 (≈ 2.27 µM)
COc1ccc2c(Nc3ccc(C(F)(F)F)cn3)cc(C(F)(F)F)nc2c1	32 (≈ 82.6 µM)
COc1ccc2c(Nc3ccc(Cl)c(Cl)c3)cc(C(F)(F)F)nc2c1	2 (≈ 5.17 µM)
O=C(Nc1cc(C(F)(F)F)nc2cc(C(F)(F)F)ccc12)c1ccc(C(F)(F)F)cn1	> 32
FC(F)(F)c1ccc2c(NC3CCCCC3)cc(C(F)(F)F)nc2c1	> 16
Fc1ccc(Nc2cc(C(F)(F)F)nc3cc(C(F)(F)F)ccc23)cc1F	0.125 (≈ 0.319 µM)
FC(F)(F)c1ccc(Nc2cc(N3CCOCC3)c3ccc(C(F)(F)F)cc3n2)nc1	8 (≈ 18.1 µM)
CC(=O)c1cccc(Nc2cc(C(F)(F)F)nc3cc(C(F)(F)F)ccc23)c1	> 128
FC(F)(F)c1ccc2c(Nc3ccc(Cl)cc3)cc(C(F)(F)F)nc2c1	0.12 (≈ 0.307 µM)
Oc1cc(C(F)(F)F)nc2c(C(F)(F)F)cccc12	2 (≈ 7.11 µM)

Structure (SMILES)	MIC [µg/mL]
Fc1ccc2c(Nc3ccc(Cl)c(Cl)c3)cc(C(F)(F)F)nc2c1	0.5 (≈ 1.33 µM)
O=c1cc(Nc2cc(C(F)(F)F)nc3cc(C(F)(F)F)ccc23)cc[nH]1	> 32
Oc1cc(C(F)(F)F)nc2cc(Cl)ccc12	20 (≈ 80.8 µM)
O=c1cc(C(F)(F)F)[nH]c2cc(C(F)(F)F)cc(Nc3ccc(C(F)(F)F)nn3)c12	1 (≈ 2.26 µM)
FC(F)(F)c1cc(Nc2ccc(Cl)c(Cl)c2)c2cccc(C(F)(F)F)c2n1	0.5 (≈ 1.18 µM)
FC(F)(F)Oc1cccc(Nc2cc(C(F)(F)F)nc3c(C(F)(F)F)cccc23)c1	1 (≈ 2.27 µM)
COc1ccc2c(O)cc(C(F)(F)F)nc2c1	640 (≈ 2630 µM)
Fc1ccc2c(Nc3cccc(OC(F)(F)F)c3)cc(C(F)(F)F)nc2c1	2 (≈ 5.12 µM)
FC(F)(F)c1ccc2c(N3CCOCC3)cc(C(F)(F)F)nc2c1	> 32
FC(F)(F)c1ccc2c(Nc3cccc(Br)c3)cc(C(F)(F)F)nc2c1	0.25 (≈ 0.574 µM)
Fc1ccc(Nc2nc(C(F)(F)F)nc3nc(C(F)(F)F)ccc23)cc1F	32 (≈ 81.2 µM)
FC(F)(F)c1ccc(Nc2cc(N3CCOCC3)nc3cc(C(F)(F)F)ccc23)nc1	> 32
CSc1cccc(Nc2cc(C(F)(F)F)nc3cc(C(F)(F)F)ccc23)c1	0.25 (≈ 0.621 µM)
FC(F)(F)c1ccc2c(Oc3cccc(Cl)c3)cc(C(F)(F)F)nc2c1	> 32
CN(C)S(=O)(=O)c1ccc2c(Nc3cccc(OC(F)(F)F)c3)cc(C(F)(F)F)nc2c1	8 (≈ 16.7 µM)
FC(F)(F)c1ccc2c(Nc3ccccc3Cl)cc(C(F)(F)F)nc2c1	> 16
CN1Cc2cc(Nc3cc(C(F)(F)F)nc4cc(C(F)(F)F)ccc34)ccc2C1=O	> 32
FC(F)(F)c1ccc(Nc2cnnc3cc(C(F)(F)F)ccc23)nc1	> 32
FC(F)(F)c1ccc2c(Nc3cccc(I)c3)cc(C(F)(F)F)nc2c1	0.25 (≈ 0.518 µM)
CC(C)c1ccccc1Nc1cc(C(F)(F)F)nc2cc(C(F)(F)F)ccc12	320 (≈ 803 µM)
Cc1onc(-c2ccccc2)c1C(=O)N[C@@H]1C(=O)N2[C@@H]1SC(C)(C)[C@@H]2C(=O)O [OXACILLIN]	64 (≈ 159 µM)
